Test system in one data set: not listed separately
The data set is described as follows: Inhibition of disc eversion in Drosophila melanogaster imaginal disc cells at 18 uM in presence of spermidine. The data set is classed as functional.
Details: not given
In outline:
(§1)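 Larvae are Oregon-R, from eggs laid for 24 h at 25 °C on cornmeal medium with bromophenol blue. About 30 leg imaginal discs per culture are cultured 15 h at 25 °C in 1 mL minimal Robb's medium (pH 7.2) with 1 µg/mL 20-hydroxyecdysone and 18 µM compound. Spermidine at 100 µM is added as competitor where stated.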
As for `NCCCCNCc1c2ccccc2cc2ccccc12`, the inhibition at 18 µM turned out to be 100%.
Same read-out and setting: in the case of `CCN(CCCNCCCN)Cc1c2ccccc2cc2ccccc12` it was 100%; in that of `NCCCNCc1c2ccccc2cc2ccccc12`, 100%.
On the same count and under the same terms, the figure for `NCCCCNCCCNCc1c2ccccc2cc2ccccc12` is 9.9%.
On the same count and under the same terms, the figure for `CCN(CCCN)Cc1c2ccccc2cc2ccccc12` is 90%; for `NCCCCNCCCCNCc1c2ccccc2cc2ccccc12` it is 8.7%.
In the case of `NCCCNCCCNCc1c2ccccc2cc2ccccc12`, the inhibition at 18 µM amounted to 100%.
Take `NCCCNCCCCNCc1c2ccccc2cc2ccccc12`: the inhibition at 18 µM turned out to be 23.8%.

Another data set has as its system polyamine transporter. Description: Ratio of IC50 for polyamine transporter deficient […] cells to IC50 for CHO cells. Type of data set: cell-based, Cricetulus griseus. Particulars: chinese hamster, polyamine transporter deficient […] cells and CHO cells; read-out: Ratio IC50. In outline: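 The ratio is the IC50 in the polyamine-transport-deficient CHO-MG line (MGBG-resistant after ethylmethanesulfonate mutagenesis) divided by the IC50 in parental CHO cells.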
With `NCCCCNCc1c2ccccc2cc2ccccc12`, the selectivity ratio worked out at 1.
Consider `CCN(CCCNCCCN)Cc1c2ccccc2cc2ccccc12`, for which the selectivity ratio was 0.8.
The same measure, in the same setting: the figure for `NCCCNCc1c2ccccc2cc2ccccc12` is 1.
For the compound `CCN(CCCCNCCCCN)Cc1c2ccccc2cc2ccccc12`, the selectivity ratio was determined as 1.
On to `NCCCCNCCCNCc1c2ccccc2cc2ccccc12`, for which the selectivity ratio is 3.5.
Still for that read-out and setting: the figure for `CCN(CCCN)Cc1c2ccccc2cc2ccccc12` is 0.9.
On to `NCCCCNCCCCNCc1c2ccccc2cc2ccccc12`, for which the selectivity ratio was 148.
Take `NCCCNCCCNCc1c2ccccc2cc2ccccc12`: the selectivity ratio was determined as 1.8.
`NCCCNCCCCNCc1c2ccccc2cc2ccccc12`: the selectivity ratio is 24.

Test system in another data set: not listed separately
Description: Inhibition of PAT assessed as cytotoxicity against CHO cells. Particulars: Cricetulus griseus. The data set is classed as cell-based.
In the case of `NCCCCNCc1c2ccccc2cc2ccccc12`, the IC50 was 7.7 µM.
The same measure, in the same setting: in the case of `CCN(CCCNCCCN)Cc1c2ccccc2cc2ccccc12` it was 5.3 µM; in that of `NCCCNCc1c2ccccc2cc2ccccc12`, 2.3 µM.
Still for that read-out and setting: the figure for `NCCCCNCCCNCc1c2ccccc2cc2ccccc12` is 2.5 µM; for `CCN(CCCN)Cc1c2ccccc2cc2ccccc12` it is 7.7 µM.
As to `NCCCCNCCCCNCc1c2ccccc2cc2ccccc12`, the IC50 was determined as 0.45 µM.
Same read-out and setting: the figure for `NCCCNCCCNCc1c2ccccc2cc2ccccc12` is 1.9 µM; for `NCCCNCCCCNCc1c2ccccc2cc2ccccc12` it is 0.4 µM.

Test system in another data set: not listed separately
The data set is described as follows: Cytotoxicity against polyamine transporter deficient […] cells. The data set is classed as ADME, cell-based. Particulars: Cricetulus griseus.
Compound `NCCCCNCc1c2ccccc2cc2ccccc12` came in with a half-inhibitory concentration (IC50) of 7.6 µM.
The compound `CCN(CCCNCCCN)Cc1c2ccccc2cc2ccccc12` showed an IC50 of 4 µM.
Same read-out and setting: in the case of `NCCCNCc1c2ccccc2cc2ccccc12` it was 2.4 µM; in that of `CCN(CCCCNCCCCN)Cc1c2ccccc2cc2ccccc12`, 21.9 µM; in that of `NCCCCNCCCNCc1c2ccccc2cc2ccccc12`, 8.8 µM.
Same read-out and setting: in the case of `CCN(CCCN)Cc1c2ccccc2cc2ccccc12` it was 6.6 µM; in that of `NCCCCNCCCCNCc1c2ccccc2cc2ccccc12`, 66.7 µM; in that of `NCCCNCCCNCc1c2ccccc2cc2ccccc12`, 3.4 µM.
The same measure, in the same setting: the figure for `NCCCNCCCCNCc1c2ccccc2cc2ccccc12` is 9.5 µM.

Test system in the next data set: not listed separately
The data set is described as follows: Cytotoxicity against Drosophila melanogaster imaginal disc cells by Trypan blue exclusion test. The data set is classed as cell-based.
Details: not given
An outline of the steps:
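Oregon-R Drosophila melanogaster leg imaginal discs are dissected in Ringer's with 0.1% BSA and cultured 15 h at 25 °C in minimal Robb's medium (pH 7.2). The medium holds 18 µM conjugate and 1 µg/mL 20-hydroxyecdysone. Viability of noneverted disc cells is then judged by Trypan blue exclusion, with everted control discs for comparison.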
Take `NCCCCNCCCCNCc1c2ccccc2cc2ccccc12`: the Activity result is “Toxic”.
The same measure, in the same setting: the entry for `NCCCNCCCCNCc1c2ccccc2cc2ccccc12` is “Toxic”.

Test system in another data set: not listed separately
The data set is described as follows: Inhibition of disc eversion in Drosophila melanogaster imaginal disc cells at 18 uM. Type of data set: functional.
Details: not given
In outline:
as §1
`NCCCCNCc1c2ccccc2cc2ccccc12` had an inhibition at 18 µM of 78.4%.
`CCN(CCCNCCCN)Cc1c2ccccc2cc2ccccc12` had an inhibition at 18 µM of 88.5%.
On the same count and under the same terms, the figure for `NCCCNCc1c2ccccc2cc2ccccc12` is 95.2%; for `CCN(CCCCNCCCCN)Cc1c2ccccc2cc2ccccc12` it is 5.5%; for `NCCCCNCCCNCc1c2ccccc2cc2ccccc12` it is 7.8%.
The same measure, in the same setting: in the case of `CCN(CCCN)Cc1c2ccccc2cc2ccccc12` it was 75.7%; in that of `NCCCCNCCCCNCc1c2ccccc2cc2ccccc12`, 97.6%.
On the same count and under the same terms, the figure for `NCCCNCCCNCc1c2ccccc2cc2ccccc12` is 85.4%; for `NCCCNCCCCNCc1c2ccccc2cc2ccccc12` it is 73.9%.
Compound `NCCCCNCCCN` [SPERMIDINE] had an inhibition at 18 µM of 4.8%.

A further data set has as its system L1210. The data set is described as follows: Cytotoxicity against mouse L1210 cells. Type of data set: functional, cell-based.
Details: not given
`CCN(CCCNCCCN)Cc1c2ccccc2cc2ccccc12` yielded an IC50 of 2.2 µM.
As for `NCCCNCc1c2ccccc2cc2ccccc12`, it took 2.2 µM to reach half-maximal inhibition (IC50).
`NCCCCNCCCNCc1c2ccccc2cc2ccccc12` yielded an IC50 of 0.7 µM.
Same read-out and setting: in the case of `CCN(CCCN)Cc1c2ccccc2cc2ccccc12` it was 5.1 µM; in that of `NCCCNCCCCNCc1c2ccccc2cc2ccccc12`, 0.4 µM.

The values above are taken from ChEMBL document CHEMBL1140719, “A Drosophila model to identify polyamine-drug conjugates that target the polyamine transporter in an intact epithelium” (J Med Chem, 2008).
